Results pooled from the literature.
Compare with care: the assays were run in different laboratories. pIC50: −log10 of the molar value.
Cell line: DU-145
Read-out: cell growth or viability

C[C@@H]1C[C@@H](c2ccc(Br)cc2)c2c(cc3ccccn23)C(=O)O1 (racemic)
pIC50 (resazurin; 72 h): 4.33

Cc1ccc2[nH]cc(C(c3ccc(/C=C/C(=O)O)s3)c3c[nH]c4ccc(C)cc34)c2c1
pIC50 (MTT; 48 h): < 4.00

COc1cccc([C@@H]2C[C@@H](C)OC(=O)c3cc4ccccn4c32)c1 (racemic)
pIC50 (resazurin; 72 h): < 4.00

O=C(O)C(c1c[nH]c2ccccc12)c1c[nH]c2ccccc12
pIC50 (MTT; 48 h): < 4.00

O=C1NC(c2ccccc2)(c2ccccc2)C(=O)N1Cc1cn(-c2c3ccccc3nc3ccccc23)nn1
pIC50 (MTT): 4.10

Cn1cc(C(c2cccc(/C=C/C(=O)O)c2)c2cn(C)c3ccccc23)c2ccccc21
pIC50 (MTT; 48 h): < 4.00

C[C@@H]1C[C@@H](c2ccc3c(c2)OCO3)c2c(cc3ccccn23)C(=O)O1 (racemic)
pIC50 (resazurin; 72 h): 4.45

C[C@H]1[C@@H](O)O[C@@H]2O[C@@]3(C)CC[C@H]4[C@H](C)CC[C@@H]1[C@@]24OO3
pIC50 (CCK-8; 48 h): < 4.30

FC(F)(F)c1ccc(C(c2c[nH]c3ccccc23)c2c[nH]c3ccccc23)cc1
pIC50 (MTT; 48 h): 4.33

COc1cc([C@@H]2C[C@@H](C)OC(=O)c3cc4ccccn4c32)cc(OC)c1OC (racemic)
pIC50 (resazurin; 72 h): < 4.00

O=C(O)/C=C/c1cccc(C(c2c[nH]c3ccccc23)c2c[nH]c3ccccc23)c1
pIC50 (MTT; 48 h): < 4.00

C[C@@H]1C[C@H](c2cccc(F)c2)c2c(cc3ccccn23)C(=O)O1 (racemic)
pIC50 (resazurin; 72 h): < 4.00

Cc1ccc(S(=O)(=O)OCC(=O)Nc2ccc(C(=O)O)c(O)c2)cc1
pIC50: 4.12

COC1=CC(=O)N(C(=O)[C@@H](CCC(Cl)(Cl)Cl)NC(=O)C(C)(C)C)[C@@H]1CCC(Cl)Cl
pIC50 (resazurin; 72 h): < 4.46

COc1cc(C(=O)c2csc(-c3ccccc3)n2)cc(OC)c1OC
pIC50 (SRB; 96 h): 7.15

C[C@@H]1C[C@H](c2cccc(Cl)c2)c2c(cc3ccccn23)C(=O)O1 (racemic)
pIC50 (resazurin; 72 h): 4.26

Cc1cc(=O)[nH]c(=O)n1Cc1cn(-c2c3ccccc3nc3ccccc23)nn1
pIC50 (MTT): 4.58

COc1cc(Nc2nccc(-c3cnn4nc(OC)ccc34)n2)cc(C(F)(F)F)c1
pIC50 (ATP luminescence): 6.42

C[C@H]1O[C@@H](n2cc(F)c(=O)[nH]c2=O)[C@H](O)[C@@H]1O
pIC50 (CCK-8; 48 h): < 4.30

C[C@@H]1C[C@H](c2ccccc2)c2c(cc3ccccn23)C(=O)O1 (racemic)
pIC50 (resazurin; 72 h): < 4.00

CC(C)n1cc(C(c2ccc(/C=C/C(=O)O)s2)c2cn(C(C)C)c3ccccc23)c2ccccc21
pIC50 (MTT; 48 h): 4.28

Cc1ccccc1-c1ccc(Cn2cccc(O)c2=S)cc1
pIC50 (MTS): 4.87
